Laboratory results as given in ChEMBL document CHEMBL4428038, “Overcoming chloroquine resistance in malaria: Design, synthesis and structure-activity relationships of novel chemoreversal agents” (Eur J Med Chem, 2016).
≈ marks a conversion by molar mass, not a printed value. Calls of active or inactive are those of the source. The rule behind the calls is not given here.

Tests used:
[1] = Solubility of compound in DMSO at 10 uM; format: physicochemical
Outline: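 Solubility judged under the probe-3 uptake assay conditions. DMSO stocks were stored in aliquots and diluted to working concentration with PBS, protected from light. The compound was added to K1 parasite cultures (2.5% hematocrit, late-ring/early-trophozoite stage) with 6 of fluorescent CQ probe and incubated for 10 h at 37 °C.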

[2] = tested on: Plasmodium falciparum 7G8; assay: Inhibition of CRT SVMNT haplotype mutant in intermediate chloroquine-resistant Plasmodium falciparum 7G8 isolate MRA-154 t assessed as reversal of chloroquine resistance by measuring reduction in chloroquine IC50 at 500 nM relative to chloroquine alone
[3] = tested on: T1, Chloroquine resistance transporter (Plasmodium falciparum), Q9N623 [K76T]; assay: Inhibition of CRT K76T mutant in chloroquine-resistant Plasmodium falciparum NHP4559 assessed as reversal of chloroquine resistance by measuring reduction in chloroquine IC50 at 500 nM relative to chloroquine alone
T1 sequence (whole entry): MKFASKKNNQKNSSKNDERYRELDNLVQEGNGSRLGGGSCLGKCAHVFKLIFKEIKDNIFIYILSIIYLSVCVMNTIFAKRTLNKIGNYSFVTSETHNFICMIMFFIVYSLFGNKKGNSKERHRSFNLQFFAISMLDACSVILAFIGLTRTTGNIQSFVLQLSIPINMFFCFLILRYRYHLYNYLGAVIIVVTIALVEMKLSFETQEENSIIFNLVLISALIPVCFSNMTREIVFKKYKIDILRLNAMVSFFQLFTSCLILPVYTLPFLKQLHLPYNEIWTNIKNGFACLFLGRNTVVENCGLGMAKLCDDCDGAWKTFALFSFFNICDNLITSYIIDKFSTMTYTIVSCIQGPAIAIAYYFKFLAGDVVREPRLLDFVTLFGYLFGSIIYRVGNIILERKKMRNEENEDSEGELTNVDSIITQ

[4] = Resistance index, ratio of chloroquine IC50 for chloroquine-resistant Plasmodium falciparum K1 isolate MRA-159 CRT CVIET haplotype mutant to chloroquine IC50 for chloroquine-sensitive Plasmodium falciparum 3D7 isolate MRA-102 at 500 nM
Outline: (§1)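 Chloroquine IC50 was measured with the chemoreversal agent fixed at 500 nM in K1 or 7G8 and in sensitive 3D7 (means, n = 3). The resistance ratio is the chloroquine IC50 in K1 or 7G8 divided by the chloroquine IC50 in 3D7.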

[5] = tested on: Plasmodium falciparum; assay: Intrinsic antimalarial activity against intermediate chloroquine-resistant Plasmodium falciparum 7G8 isolate MRA-154 harboring CRT SVMNT haplotype mutant assessed as reduction in parasite viability at 500 nM; format: functional, organism-based
[6] = tested on: Plasmodium falciparum; assay: Intrinsic antimalarial activity against chloroquine/artemisinin-resistant Plasmodium falciparum ARS233 harboring CRT K76T mutant assessed as reduction in parasite viability at 500 nM; format: functional, organism-based
[7] = Permeability of compound incubated for 6 hrs at pH 7.4 by PAMPA; format: ADME; details: read-out: Peff
[8] = tested on: Plasmodium falciparum K1; assay: Inhibition of CRT CVIET haplotype mutant in Plasmodium falciparum K1 isolate MRA-159 infected in erythrocytes assessed as chloroquine-coumarin probe accumulation at 10 uM after 10 hrs by Hoechst 33342 staining based flow cytometry (reference value: 35.57 +/- 3.84%); format: cell-based; set-up: scale not given: the % may be the effect or the level left
Outline: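 Infected erythrocyte cultures at 2.5% hematocrit and 7–12% parasitemia, synchronized to late-ring/early-trophozoite stage, were incubated with chloroquine-coumarin probe plus test agent for 10 h at 37 C. Cells were then washed, resuspended in PBS and read by flow cytometry (405 nm excitation, 450/50 filter). Hoechst-stained duplicate wells set parasitemia. Uptake = % infected erythrocytes fluorescent. Controls: PBS (negative), desipramine and parent compound (positive). ≥3 independent experiments; mean ± SEM.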

[9] = tested on: T1, Chloroquine resistance transporter (Plasmodium falciparum), Q9N623 [K76T]; assay: Inhibition of CRT K76T mutant in chloroquine/artemisinin-resistant Plasmodium falciparum ARS272 assessed as reversal of chloroquine resistance by measuring reduction in chloroquine IC50 at 500 nM relative to chloroquine alone
[10] = tested on: Plasmodium falciparum; assay: Potentiation of chloroquine-induced antimalarial activity against chloroquine-sensitive Plasmodium falciparum HB3 isolate MRA-155 assessed as reduction in chloroquine IC50 at 500 nM relative to chloroquine alone; format: functional
[11] = tested on: Plasmodium falciparum; assay: Potentiation of chloroquine-induced antimalarial activity against chloroquine-sensitive Plasmodium falciparum 3D7 isolate MRA-102 assessed as reduction in chloroquine IC50 at 500 nM relative to chloroquine alone; format: functional
[12] = tested on: Plasmodium falciparum; assay: Intrinsic antimalarial activity against chloroquine-resistant Plasmodium falciparum K1 isolate MRA-159 harboring CRT CVIET haplotype mutant assessed as reduction in parasite viability at 500 nM; format: functional, organism-based
[13] = tested on: Plasmodium falciparum; assay: Intrinsic antimalarial activity against chloroquine-sensitive Plasmodium falciparum HB3 isolate MRA-155 assessed as reduction in parasite viability at 500 nM; format: functional, organism-based
[14] = tested on: Plasmodium falciparum; assay: Intrinsic antimalarial activity against chloroquine/artemisinin-resistant Plasmodium falciparum NHP4773 harboring CRT K76T mutant assessed as reduction in parasite viability at 500 nM; format: functional, organism-based
[15] = tested on: Plasmodium falciparum; assay: Intrinsic antimalarial activity against chloroquine-resistant Plasmodium falciparum Dd2 isolate MRA-156 harboring CRT K76T mutant assessed as reduction in parasite viability at 500 nM; format: functional, organism-based
[16] = Aqueous kinetic solubility of compound in pH 7.4 solution incubated for 24 hrs; format: physicochemical; details: for solubility kinetic at 24 h: aqueous solution pH 7.4, pH 7.4, read-out: Kinetic_solubility
[17] = tested on: T1, Chloroquine resistance transporter (Plasmodium falciparum), Q9N623 [K76T]; assay: Inhibition of CRT K76T mutant in chloroquine/artemisinin-resistant Plasmodium falciparum NHP4773 assessed as reversal of chloroquine resistance by measuring reduction in chloroquine IC50 at 500 nM relative to chloroquine alone
[18] = Inhibition of CRT CVIET haplotype mutant in Plasmodium falciparum K1 isolate MRA-159 infected in erythrocytes assessed as reversal of chloroquine resistance by measuring reduction in chloroquine IC50 by Hoechst 33342 staining based flow cytometry; format: cell-based
Outline: (§2)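 Chloroquine IC50 was determined in the presence of a fixed 500 nM chemoreversal agent, against chloroquine alone. The RMI is the ratio of chloroquine IC50 with agent to chloroquine IC50 alone. Mean of n = 3; two-tailed t test versus chloroquine without agent.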

[19] = tested on: T1, Chloroquine resistance transporter (Plasmodium falciparum), Q9N623 [K76T]; assay: Inhibition of CRT K76T mutant in chloroquine/artemisinin-resistant Plasmodium falciparum ARS233 assessed as reversal of chloroquine resistance by measuring reduction in chloroquine IC50 at 500 nM relative to chloroquine alone
[20] = tested on: Plasmodium falciparum; assay: Intrinsic antimalarial activity against chloroquine-sensitive Plasmodium falciparum 3D7 isolate MRA-102 assessed as reduction in parasite viability at 500 nM; format: functional, organism-based
[21] = tested on: Plasmodium falciparum K1; assay: Inhibition of CRT CVIET haplotype mutant in chloroquine-resistant Plasmodium falciparum K1 isolate MRA-159 assessed as reversal of chloroquine resistance by measuring reduction in chloroquine IC50 at 500 nM relative to chloroquine alone
[22] = tested on: Plasmodium falciparum; assay: Intrinsic antimalarial activity against chloroquine-resistant Plasmodium falciparum NHP4559 harboring CRT K76T mutant assessed as reduction in parasite viability at 500 nM; format: functional, organism-based
[23] = tested on: T1, Chloroquine resistance transporter (Plasmodium falciparum), Q9N623 [K76T]; assay: Inhibition of CRT K76T mutant in chloroquine-resistant Plasmodium falciparum Dd2 isolate MRA-156 assessed as reversal of chloroquine resistance by measuring reduction in chloroquine IC50 at 500 nM relative to chloroquine alone
[24] = Permeability of compound incubated for 16 hrs at pH 7.4 by PAMPA; format: ADME; details: read-out: Peff
[25] = Resistance index, ratio of chloroquine IC50 for intermediate chloroquine-resistant Plasmodium falciparum 7G8 isolate MRA-154 CRT SVMNT haplotype mutant to chloroquine IC50 for chloroquine-sensitive Plasmodium falciparum 3D7 isolate MRA-102 at 500 nM; outline: as §1
[26] = tested on: Plasmodium falciparum; assay: Intrinsic antimalarial activity against chloroquine/artemisinin-resistant Plasmodium falciparum ARS272 harboring CRT K76T mutant assessed as reduction in parasite viability at 500 nM; format: functional, organism-based
[27] = Inhibition of CRT CVIET haplotype mutant in chloroquine-resistant Plasmodium falciparum K1 isolate MRA-159 assessed as reversal of chloroquine resistance by measuring reduction in chloroquine IC50 relative to chloroquine alone; outline: as §2
[28] = Therapeutic index, ratio of IC50 for TAMH to EC50 for chloroquine-resistant Plasmodium falciparum K1 isolate MRA-159 CRT CVIET haplotype mutant; format: toxicity; details: mouse, TAMH cells; read-out: Ratio IC50/EC50
Outline: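 Host-cell IC50 was measured by ATP-luminescence viability assay in TAMH hepatocytes (mean of n = 4 independent determinations) or AC10 cardiomyocytes. Each IC50 was divided by the K1 EC50, the concentration of chemoreversal agent that halves the chloroquine concentration needed for 50% parasite inhibition.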

[29] = tested on: TAMH; assay: Cytotoxicity against TAMH assessed as reduction in cell viability by CellTiter-Glo assay; format: cell-based; details: Mus musculus
Outline: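 For TAMH (hepatocyte line) and AC10 (cardiomyocyte line), viability was read by ATP luminescence (CellTiter-Glo), and the value reported is IC50.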

| SMILES | Ratio IC50 [2] | Ratio IC50 [3] | Ratio IC50 [4] | Activity [5] | Activity [6] | Activity [8] | Ratio IC50 [9] | Ratio IC50 [10] | Ratio IC50 [11] | Activity [12] | Activity [13] | Activity [14] | Activity [15] | Ratio IC50 [17] | Ratio IC50 [19] | Activity [20] | Ratio IC50 [21] | Activity [22] | Ratio IC50 [23] | Ratio IC50 [25] | other results |
| --- | --- | --- | --- | --- | --- | --- | --- | --- | --- | --- | --- | --- | --- | --- | --- | --- | --- | --- | --- | --- | --- |
| CC(C)(C)OC(=O)N1CCN(C2Cc3ccccc3Sc3ccccc32)CC1 (stereo not given) |  |  |  |  |  |  |  |  |  |  |  |  |  |  |  |  |  |  |  |  | solubility [1]: Insoluble |
| CN(C)C(=O)C(CCN1CCC(O)(c2ccc(Cl)cc2)CC1)(c1ccccc1)c1ccccc1 [LOPERAMIDE] | 0.59 | 0.79 | 14 | inactive | inactive | 87.6% | 0.75 | 1.04 | 1.08 | inactive | inactive | inactive | inactive | 0.64 | 0.64 | inactive | 0.74 | inactive | 0.82 | 3.4 | Papp at 6 h [7]: 16 ×10⁻⁶ cm/s; Kinetic_solubility ([16]; buffer, pH 7.4, 24 h): 410 µg/mL; EC50 [18]: 685 nM; Papp at 16 h [24]: 12.5 ×10⁻⁶ cm/s; Activity [26]: inactive |
| c1ccc2c(c1)CC(N1CCNCC1)c1ccccc1S2 (stereo not given) | 0.76 | 0.68 | 9.3 | inactive | inactive | 69.8% | 0.68 | 1 | 1.21 | inactive | inactive | inactive | inactive | 0.69 | 0.64 | inactive | 0.55 | inactive | 0.81 | 3.8 | solubility kinetic at 24 h [16]: 87.1 µg/mL (≈ 294 µM); EC50 [27]: 343 nM; Activity [26]: inactive |
| CN1CCN(C2Cc3ccccc3Sc3ccc(Cl)cc32)CC1 (stereo not given) [CLOROTEPINE] | 1.12 | 1.09 | 18.1 | inactive | inactive | 82.8% | 1.05 | 1.04 | 1.07 | inactive | inactive | inactive | inactive | 0.87 | 0.87 | inactive | 0.94 | inactive | 0.98 | 6.4 | solubility kinetic at 24 h [16]: 34.9 µg/mL (≈ 101 µM); EC50 [18]: 1270 nM; Activity [26]: inactive |
| CN1CCN(C2Cc3ccccc3Sc3ccccc32)CC1 (stereo not given) |  |  |  |  |  |  |  |  |  |  |  |  |  |  |  |  |  |  |  |  | solubility [1]: Insoluble |
| Ic1ccccc1CN[C@@H]1C2CCN(CC2)[C@@H]1C(c1ccccc1)c1ccccc1 | 0.59 | 0.28 | 5 | inactive | inactive | 80.5% | 0.26 | 1.09 | 1.07 | inactive | inactive | inactive | inactive | 0.27 | 0.2 | inactive | 0.26 | inactive | 0.37 | 3.4 | selectivity ratio [28]: 175; Papp at 6 h [7]: 10.4 ×10⁻⁶ cm/s; solubility kinetic at 24 h [16]: 31 µg/mL (≈ 61 µM); IC50 [29]: 17.2 µM; EC50 [18]: 98 nM; Papp at 16 h [24]: 8.24 ×10⁻⁶ cm/s; Activity [26]: inactive |
